Data published in ChEMBL document CHEMBL3232870, “Discovery of 3-(4-methanesulfonylphenoxy)-N-[1-(2-methoxy-ethoxymethyl)-1H-pyrazol-3-yl]-5-(3-methylpyridin-2-yl)-benzamide as a novel glucokinase activator (GKA) for the treatment of type 2 diabetes mellitus” (Bioorg Med Chem, 2014).

What was measured:
[1] = target: T1, Cytochrome P450 2C8 (Homo sapiens, UniProt P10632); assay: Inhibition of CYP2C8 in human liver microsomes; type: ADME
T1 sequence (P10632 whole entry): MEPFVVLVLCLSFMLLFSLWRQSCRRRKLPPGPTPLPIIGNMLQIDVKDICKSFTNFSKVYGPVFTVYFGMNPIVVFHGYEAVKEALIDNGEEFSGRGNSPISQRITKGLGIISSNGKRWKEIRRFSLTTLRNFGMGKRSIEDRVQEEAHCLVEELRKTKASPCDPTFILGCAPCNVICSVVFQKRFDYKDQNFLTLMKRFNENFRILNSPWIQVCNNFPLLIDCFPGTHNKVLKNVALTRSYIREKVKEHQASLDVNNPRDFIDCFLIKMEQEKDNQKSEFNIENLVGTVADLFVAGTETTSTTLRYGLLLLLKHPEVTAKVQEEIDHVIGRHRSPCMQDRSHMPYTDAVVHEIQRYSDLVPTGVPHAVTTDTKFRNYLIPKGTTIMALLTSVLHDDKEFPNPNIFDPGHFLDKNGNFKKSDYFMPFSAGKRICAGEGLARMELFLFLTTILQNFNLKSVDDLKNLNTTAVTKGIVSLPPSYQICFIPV
Procedure, shortened: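 Pooled human liver microsomes at 0.25 mg/mL, each with a CYP-selective substrate and test compound up to 25 µM, preincubated at 37 °C. It is stopped on ice with ice-cold acetonitrile and centrifuged, and the supernatant is analysed by LC–MS/MS.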

[2] = AUC (0 to t) in female Sprague-Dawley rat at 500 mg/kg, po measured on day 14; type: ADME, organism-based; parameters: dose 500 mg/kg, route oral; conditions: plasma
Procedure, shortened: (§1)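 Sprague–Dawley rats, 5 weeks old at arrival, both sexes. Given the compound by oral gavage once daily for 14 days at 0, 250, 500 or 1000 mg/kg/day, with 0.5% methylcellulose as vehicle. Toxicokinetic parameters were determined on Day 1 and Day 14.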

[3] = Tmax in female Sprague-Dawley rat at 250 mg/kg, po measured on day 14; type: ADME, organism-based; parameters: dose 250 mg/kg, route oral; conditions: in vivo
Procedure, shortened: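 Sprague–Dawley rats of both sexes, 5 weeks old at arrival, received daily oral gavage at 0, 250, 500 or 1000 mg/kg/day for 14 days. Vehicle was 0.5% methylcellulose at 10 mL/kg. Toxicokinetics were taken on Day 1 and Day 14. Necropsy was by Day 15. Testis was fixed in modified Davidson's fixative, paraffin-sectioned and H&E-stained, with histopathology on control and high-dose groups only.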

[4] = tested on: Salmonella typhimurium; assay: Genotoxicity in Salmonella typhimurium TA100 assessed as increase in number of revertants at 1.5 to 5000 ug/plate by Ames test in presence of S9 fraction; type: toxicity, organism-based; conditions: salmonella enterica subsp. enterica serovar typhimurium
Procedure, shortened: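 Ames reverse mutation test by direct plate incorporation in S. typhimurium TA98 and TA100, with or without Aroclor 1254-induced rat liver S9 mix. Compound in DMSO at 1.5–5000 µg/plate, plated in top agar, incubated 37 °C for about 50 h, then revertant colonies counted. Plates were checked for precipitation and cytotoxicity. A positive was a reproducible, dose-related increase in revertants of more than 2-fold.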

[5] = Mean residence time in ICR mouse at 3 mg/kg, iv and 10 mg/kg, po; type: ADME, organism-based; conditions: in vivo
Procedure, shortened: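 Male ICR mice and 7-week-old SD rats received a 3 mg/kg iv bolus or a 10 mg/kg oral gavage dose. Plasma was precipitated with 2 volumes of acetonitrile and analysed by HPLC. Parameters came from noncompartmental analysis.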

[6] = Elimination half life in ICR mouse at 3 mg/kg, iv and 10 mg/kg, po; type: ADME, organism-based; conditions: in vivo, read-out: beta t1/2 (converted)
Procedure, shortened: (§2)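 Male ICR mice and 7-week-old SD rats received a 3 mg/kg intravenous bolus or a 10 mg/kg oral gavage dose. Plasma was deproteinized with acetonitrile (2 volumes) and compound measured by HPLC. Parameters came from noncompartmental analysis.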

[7] = AUC in Sprague-Dawley rat at 3 mg/kg, iv and 10 mg/kg, po; type: ADME, organism-based; conditions: plasma; procedure, shortened: as §2
[8] = target: T2, Hexokinase-4 (Homo sapiens, UniProt P35557); assay: Activation of recombinant human pancreatic glucokinase using 10 mM glucose by spectrophotometry
T2 sequence (P35557 whole entry): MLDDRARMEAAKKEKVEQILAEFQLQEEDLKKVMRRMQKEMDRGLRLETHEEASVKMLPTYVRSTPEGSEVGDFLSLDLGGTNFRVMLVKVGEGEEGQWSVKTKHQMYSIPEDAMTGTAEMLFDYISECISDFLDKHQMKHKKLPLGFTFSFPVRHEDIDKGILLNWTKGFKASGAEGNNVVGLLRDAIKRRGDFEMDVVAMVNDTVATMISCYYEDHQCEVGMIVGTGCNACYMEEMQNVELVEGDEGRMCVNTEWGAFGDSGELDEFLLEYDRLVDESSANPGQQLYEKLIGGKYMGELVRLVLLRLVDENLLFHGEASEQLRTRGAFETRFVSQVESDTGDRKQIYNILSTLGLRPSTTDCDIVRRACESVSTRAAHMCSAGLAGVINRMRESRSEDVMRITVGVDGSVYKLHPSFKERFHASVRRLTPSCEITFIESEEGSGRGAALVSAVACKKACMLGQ
Procedure, shortened: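 Purified recombinant human pancreatic glucokinase, compounds in DMSO. Buffer: 25 mM HEPES pH 7.4, 10 mM glucose, 25 mM KCl, 1 mM MgCl2, 1 mM DTT, 1 mM ATP, 1 mM NADP, 2.5 U/mL G6PDH. Activity was expressed against DMSO-only control (100%). EC50 came from 12 concentrations fitted to a variable-slope sigmoidal curve. Values are means of three duplicate runs.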

[9] = tested on: Mus musculus; assay: Toxicity in C57BL/J6 db/db mouse assessed as effect on body weight at 50 mg/kg, po; type: organism-based; parameters: dose 50 mg/kg, route oral; conditions: in vivo
[10] = Cmax in female Sprague-Dawley rat at 500 mg/kg, po measured on day 1; type: ADME, organism-based; parameters: dose 500 mg/kg, route oral; conditions: in vivo; procedure, shortened: as §1
[11] = Cmax in Sprague-Dawley rat at 3 mg/kg, iv and 10 mg/kg, po; type: ADME, organism-based; conditions: in vivo; procedure, shortened: as §2

## COCCOCn1ccc(NC(=O)c2cc(Oc3ccc(S(C)(=O)=O)cc3)cc(-c3ncccc3C)c2)n1
[1]
  inhibition (INH): Not Active
[2]
  AUC(0-t): 16300 ng·h/mL
[3]
  Tmax: 1.3 h
[4]
  Activity: Non-toxic
[5]
  MRT: 0.92 h
[6]
  half-life: 1.4 h
[7]
  AUC: 3800 ng·h/mL
[8]
  EC50: 315 nM
[9]
  Activity: Non-toxic
[10]
  Cmax: 4300 ng/mL
[11]
  Cmax: 3700 ng/mL
